Data reported in ChEMBL document CHEMBL1250419, “An integrative in silico methodology for the identification of modulators of macrophage migration inhibitory factor (MIF) tautomerase activity” (Bioorg Med Chem, 2010).

Key:
[1] = molecular target: T1, Macrophage migration inhibitory factor (Homo sapiens, UniProt P14174); experiment: Inhibition of human MIF tautomerase activity in presence of Triton X-100 as detergent
T1 sequence (P14174 whole entry): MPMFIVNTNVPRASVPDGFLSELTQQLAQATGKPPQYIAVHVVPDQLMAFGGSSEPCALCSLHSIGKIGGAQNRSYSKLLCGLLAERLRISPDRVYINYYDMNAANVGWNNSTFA
Outline: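 Counter-screen for aggregation-based inhibition, with 0.1% v/v Triton X-100 in both buffer and enzyme stock. Wild-type human MIF (500 nM) preincubated with compound for 2 h at room temperature in 50 mM potassium phosphate, 0.5 mM EDTA, pH 6. 533 μM D-dopachrome methyl ester added; 475 nm end-point read at 2 min. IC50 by nonlinear regression.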

[2] = molecular target: T1, Macrophage migration inhibitory factor; experiment: Inhibition of human MIF tautomerase activity
Outline: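 Wild-type human MIF (500 nM final) preincubated with compound for 2 h at room temperature over 24 nM–50 μM or 98–200 μM. Buffer: 50 mM potassium phosphate, 0.5 mM EDTA, pH 6, no detergent. Reaction started with 533 μM freshly made D-dopachrome methyl ester; end-point absorbance at 475 nm after 2 min. Triplicate runs; IC50 by nonlinear regression.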

[3] = molecular target: T2, Macrophage migration inhibitory factor (Homo sapiens) (UniProt P14174); experiment: Inhibition of human MIF tautomerase activity at 200 uM
T2 sequence (whole entry): T1 sequence (P14174 whole entry)
Outline: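 Wild-type human MIF (500 nM) preincubated with compound at 200 μM for 2 h at room temperature in 50 mM potassium phosphate, 0.5 mM EDTA, pH 6. Reaction started with 533 μM fresh D-dopachrome methyl ester. Percent inhibition taken from absorbance at 475 nm 2 min after substrate addition.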

Row | IC50 [1] | IC50 [2] | inhibition [3] | Compound
1 | 103 µM | 45.2 µM | – | CC(=O)c1cc2ccc(O)cc2oc1=O
2 | 12.2 µM | 6.9 µM | – | COc1ccccc1C(=O)n1nnc2ccccc21
3 | – | 121 µM | – | O=Nc1c(-c2ccccc2)cc2ccccn12
4 | 4.2 µM | 2.8 µM | – | O=C(NOC(=O)c1ccccc1Br)c1ccc(Cl)cc1
5 | 0.05 µM | 0.05 µM | – | O=C(Oc1ccc(-c2ccccc2)nn1)c1cccs1
6 | 0.15 µM | 0.08 µM | – | CCCCOC(=O)Sc1nc2ccccc2o1
7 | – | 64.2 µM | – | O=C(c1ccccc1)c1cc2ccc(O)cc2oc1=O

Second part, the compound before the results:

Row | Compound | IC50 [1] | IC50 [2] | inhibition [3]
8 | S=C(Nc1ccccn1)Nc1ccccc1Cl | 1.01 µM | 1.04 µM | –
9 | COC(=O)CSc1nnc(-c2cccs2)n1C | 28.4 µM | 18.6 µM | –
10 | O=[N+]([O-])c1ccc(NCc2ccco2)c2nonc12 | – | 60.4 µM | –
11 | c1ccc(NCn2nnc3ccccc32)nc1 | – | – | 69%
12 | O=[N+]([O-])c1cc(S(=O)(=O)C(F)(F)F)ccc1Sc1nnc(S)s1 | – | 9.5 µM | –
13 | S=C(Nc1ccccc1)Nc1nncs1 | 0.42 µM | 0.3 µM | –
14 | CCOC(=O)/C(C#N)=C/c1ccc(O)cc1O | 110 µM | 62.1 µM | –
15 | Cc1ccc(C(=O)/C=C/Nc2ccc(F)cc2F)o1 | – | 57.5 µM | –
